# From PMC7116464 (Biochemical pharmacology, 2019)
# Assays:
# [1] = system: HO-like activity in LtP homogenates; assay: Heme oxygenase-like activity; format: biochemical, Leishmania tarentolae
# [2] = system: Leishmania tarentolae promastigotes (LtP); format: cell-based; details: for influence on the antileishmanial action (IC50) of Asc and Art: PIH 100 µM, SnMP 50 µM, CrMP 50 µM, NAC 2 mM, LtP in YEM/PBS with 6 µM hemin; for IC50: Leishmania tarentolae, read-out: IC50 in the absence of additional inhibitors
# [3] = system: Leishmania tarentolae promastigotes (LtP); assay: Metal; format: cell-based; details: 0 - 3 days; for iron content in LtP: 10 µM SnMP or 1 µM ZnPP, ICP-OES
# Summary of the method: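 Promastigotes (3.6 × 10^7/mL at day 0, OD600 0.3) grown in medium alone, with 10 µM SnMP or with 1 µM ZnPP for 0–3 days at 27 °C. After acid digestion (final 2 h at 75 °C), Fe measured by ICP-OES against 0.01–10 ppm standards. Sn measured by ICP-MS (120Sn, 0.1–100 ppb standards, isotope-corrected) after further 3-fold dilution. Results given as amol/cell.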
# [4] = system: hemin degradation in LtP homogenates and SGF/MCF fractions; assay: Hemin degradation in LtP homogenates and SGF/MCF subfractions by HPLC; format: biochemical, Leishmania tarentolae; details: 40 µM ZnPP, 7 µM hemin, 0, 2 or 4 h at 26 °C
# Summary of the method: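 LtP homogenates from hypo-osmotic lysis and freeze–thaw (37 mg protein/mL), or pooled SGF/MCF pellets from differential centrifugation (3.7 mg protein/mL). Samples diluted in phosphate buffer pH 7.4 with 7 µM hemin plus 1.1 mM NADPH or 40 µM ZnPP; 0, 2 or 4 h at 26 °C. Hemin followed by HPLC-UV, normalised to 0 h; mean ± SD, n = 3.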
# [5] = system: Leishmania tarentolae promastigotes (LtP); assay: Viability assay of LtP; format: cell-based; details: calculated from IC50, J774/IC50, LtP
# J774 macrophages = assay: Viability assay of J774 cells; format: cell-based, murine; details: Mus musculus, J774, read-out: IC50 J774
# Summary of the method: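 J774A.1 macrophages seeded at 1 × 10^5/mL in DMEM/10% FCS and allowed to attach for 24 h (37 °C, 5% CO2). Wells washed with PBS and refilled with medium. Compounds added from 25 or 200 µM in five 1:5 serial dilutions, triplicate. After 24 h, 20 µM resazurin (final) added for 4 h; fluorescence read at ex 560/em 590 nm.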
# [6] = system: labile iron pool (LIP) in LtP; assay: Low temperature EPR spectroscopy of the labile iron pool in LtP; format: cell-based, Leishmania tarentolae; details: 1 mM EP, 1 h at 26 °C, EPR at 77 K
# splenic parasite burden = details: Art orally 25 mg/kg body weight vs SAG 20 mg/kg body weight; cited from earlier work
# [7] = SnMP or CrMP 38 µM, 77 µM, hemin 6.67 µM, NADPH 1 mM, RLS, 27 °C, 30 min
Compound,influence on the antileishmanial action (IC50) of Asc and Art [2],"IC50, J774/IC50, LtP (selectivity index) [5]",IC50 (J774 macrophages) [µM],also measured
chromium mesoporphyrin [CrMP],inhibited the antileishmanial activity of Art stronger than that of Asc,,,"HO-like activity (bilirubin formation) [1, 7]: inhibit this HO-like activity"
"Cc1ncc(CO)c(/C=N/NC(=O)c2ccncc2)c1O [PIH, Pyridoxal isonicotinoyl hydrazone]",non-selectively inhibited the action of both Asc and Art in a similar fashion,,,
Tin mesoporphyrin [SnMP],inhibited the antileishmanial activity of Art stronger than that of Asc,,,"HO-like activity (bilirubin formation) [1, 7]: inhibit this HO-like activity; iron content in LtP [3]: almost identical over several days; Sn accumulation in LtP ([3]; 10 µM SnMP, ICP-MS): taken up into LtP"
"C=CC1=C(C)c2cc3[n-]c(cc4nc(cc5[n-]c(cc1n2)c(C)c5C=C)C(C)=C4CCC(=O)O)c(CCC(=O)O)c3C.[Zn+2] [ZnPP, zinc protoporphyrin]",,,,hemin degradation [4]: strongly inhibited; iron content in LtP [3]: small decline but no total inhibition of iron import into LtP
"C[C@H]1[C@@H](O)O[C@@H]2O[C@@]3(C)CC[C@H]4[C@H](C)CC[C@@H]1[C@@]24OO3 [DHA, dihydroartemisinin]",,20,14.8 ± 6.49,
"C[C@H]1[C@H](OC(=O)CCC(=O)O)O[C@@H]2O[C@@]3(C)CC[C@H]4[C@H](C)CC[C@@H]1[C@@]24OO3 [Arsu, artesunate]",,9,16.9 ± 5.2,
"N=C(N)c1ccc(OCCCCCOc2ccc(C(=N)N)cc2)cc1 [Pen, pentamidine isethionate]",,15,12.3 ± 3.96,
"CC(C)C12C=CC(C)(CC1)OO2 (centres unmarked) [Asc, Ascaridole]",,7,202 ± 38.2,IC50 [2]: 28.3 ± 6.7 µM
"C[C@@H]1CC[C@H]2[C@@H](C)C(=O)O[C@@H]3O[C@@]4(C)CC[C@@H]1[C@]32O4 [DeoxyArt, deoxyartemisinin]",,1,> 200,
"C[C@@H]1CC[C@H]2[C@@H](C)C(=O)O[C@@H]3O[C@@]4(C)CC[C@@H]1[C@]32OO4 [Art, artemisinin]",,,192 ± 41.1,influence on the redox state of the LIP (apparent Fe3+) [6]: influences the redox state of the LIP in LtP to a much lesser extent than Asc; HO-like activity (bilirubin formation) ([1]; Art 500 µM in the presence of catalase 2520 U/mL): inhibited the HO-like activity in LtP homogenates; IC50 [2]: 2.96 ± 0.71 µM; splenic parasite burden (splenic parasite burden): reduce the splenic parasite burden slightly more than sodium antimony gluconate (SAG)
"CC(=O)N[C@@H](CS)C(=O)O [NAC, N-acetylcysteine]",inhibited the action of Asc and even stronger that of Art,,,
